Laboratory results from paper PMC10582660 (Clinical and Translational Science, 2023).
Where two headings read alike, the source gives them in different places.

Experiments:
[1] = biological target: T1, OCT1 (Homo sapiens, UniProt O15245); assay: Raloxifene as a substrate for uptake transporters; assay type: in vitro ADME; conditions: raloxifene 1, 10 μM, 2, 20 min, two‐fold cutoff
T1 sequence (O15245 1-554): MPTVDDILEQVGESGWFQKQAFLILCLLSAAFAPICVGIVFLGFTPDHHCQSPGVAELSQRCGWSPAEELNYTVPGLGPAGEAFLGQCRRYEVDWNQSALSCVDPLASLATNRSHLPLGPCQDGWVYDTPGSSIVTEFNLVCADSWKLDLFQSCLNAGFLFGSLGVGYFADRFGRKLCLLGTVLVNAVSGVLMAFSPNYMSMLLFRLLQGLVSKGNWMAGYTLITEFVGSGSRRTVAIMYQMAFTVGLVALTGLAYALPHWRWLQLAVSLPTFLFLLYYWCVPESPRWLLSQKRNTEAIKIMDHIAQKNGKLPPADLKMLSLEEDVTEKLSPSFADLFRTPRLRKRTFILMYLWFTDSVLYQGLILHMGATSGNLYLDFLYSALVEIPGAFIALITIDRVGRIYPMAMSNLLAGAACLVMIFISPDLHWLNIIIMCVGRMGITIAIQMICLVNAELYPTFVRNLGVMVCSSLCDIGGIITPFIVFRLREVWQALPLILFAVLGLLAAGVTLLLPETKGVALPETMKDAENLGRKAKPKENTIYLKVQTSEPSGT
Procedure, shortened: (§1)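 Uptake of test compound (1 and 10 μM, 2 and 20 min) measured in transporter-expressing HEK293 or MDCKII cells or inside-out membrane vesicles. Run with positive-control probe substrates and inhibitors, plus empty-vector or untransfected control cells. Fold-accumulation relative to control cells judged against a two-fold cutoff for substrate status.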

[2] = biological target: T2, NTCP (Homo sapiens, UniProt Q14973); assay: Raloxifene as a substrate for uptake transporters; assay type: in vitro ADME; conditions: raloxifene 1, 10 μM, 2, 20 min, two‐fold cutoff
T2 sequence (Q14973 1-349): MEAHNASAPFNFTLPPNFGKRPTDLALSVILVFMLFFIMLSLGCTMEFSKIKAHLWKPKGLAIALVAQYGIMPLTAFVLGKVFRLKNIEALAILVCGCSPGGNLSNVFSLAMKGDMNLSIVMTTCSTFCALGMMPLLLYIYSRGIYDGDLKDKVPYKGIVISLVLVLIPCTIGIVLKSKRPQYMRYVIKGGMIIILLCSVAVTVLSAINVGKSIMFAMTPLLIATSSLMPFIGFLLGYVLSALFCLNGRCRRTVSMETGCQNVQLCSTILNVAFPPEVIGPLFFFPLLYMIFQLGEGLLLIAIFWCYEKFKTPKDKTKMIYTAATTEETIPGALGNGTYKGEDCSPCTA
Procedure, shortened: as §1

[3] = biological target: T3, OAT1 (Homo sapiens, UniProt Q4U2R8); assay: Raloxifene as a substrate for uptake transporters; assay type: in vitro ADME; conditions: raloxifene 1, 10 μM, 2, 20 min, two‐fold cutoff
T3 sequence (Q4U2R8 1-563): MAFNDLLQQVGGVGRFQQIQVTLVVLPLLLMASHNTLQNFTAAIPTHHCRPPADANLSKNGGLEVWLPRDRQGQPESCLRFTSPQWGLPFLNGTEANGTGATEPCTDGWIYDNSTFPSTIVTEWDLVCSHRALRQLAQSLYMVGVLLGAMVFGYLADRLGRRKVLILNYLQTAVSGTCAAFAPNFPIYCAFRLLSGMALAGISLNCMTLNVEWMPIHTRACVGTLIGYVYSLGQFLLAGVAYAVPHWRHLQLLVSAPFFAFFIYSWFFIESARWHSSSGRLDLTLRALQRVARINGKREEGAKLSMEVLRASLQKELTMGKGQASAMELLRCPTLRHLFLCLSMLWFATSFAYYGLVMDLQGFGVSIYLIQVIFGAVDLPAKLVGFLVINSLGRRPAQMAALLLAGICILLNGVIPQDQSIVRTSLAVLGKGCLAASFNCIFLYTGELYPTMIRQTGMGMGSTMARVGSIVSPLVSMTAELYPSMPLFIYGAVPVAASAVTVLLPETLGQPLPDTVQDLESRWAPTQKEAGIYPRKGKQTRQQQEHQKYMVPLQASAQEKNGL
Procedure, shortened: as §1

[4] = assay type: in vivo, human
Procedure, shortened: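 Open-label fixed-sequence crossover in 16 healthy adults (8 male, 8 female), arms ≥7 days apart, fasted from midnight. Oral 60 mg test compound tablet with 240 mL water at 50°C (baseline) or brewed green tea. Acute: tea (one bag, 240 mL water, 80°C, 3 min, cooled to 50°C) given with dose, then at 4 and 8 h. Chronic: tea three times daily for 4 days, then day 5 as acute.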

[5] = biological target: T4, OATP2B1 (Homo sapiens, UniProt O94956); assay: Raloxifene as a substrate for uptake transporters; assay type: in vitro ADME; conditions: raloxifene 1, 10 μM, 2, 20 min, two‐fold cutoff
T4 sequence (O94956 1-709): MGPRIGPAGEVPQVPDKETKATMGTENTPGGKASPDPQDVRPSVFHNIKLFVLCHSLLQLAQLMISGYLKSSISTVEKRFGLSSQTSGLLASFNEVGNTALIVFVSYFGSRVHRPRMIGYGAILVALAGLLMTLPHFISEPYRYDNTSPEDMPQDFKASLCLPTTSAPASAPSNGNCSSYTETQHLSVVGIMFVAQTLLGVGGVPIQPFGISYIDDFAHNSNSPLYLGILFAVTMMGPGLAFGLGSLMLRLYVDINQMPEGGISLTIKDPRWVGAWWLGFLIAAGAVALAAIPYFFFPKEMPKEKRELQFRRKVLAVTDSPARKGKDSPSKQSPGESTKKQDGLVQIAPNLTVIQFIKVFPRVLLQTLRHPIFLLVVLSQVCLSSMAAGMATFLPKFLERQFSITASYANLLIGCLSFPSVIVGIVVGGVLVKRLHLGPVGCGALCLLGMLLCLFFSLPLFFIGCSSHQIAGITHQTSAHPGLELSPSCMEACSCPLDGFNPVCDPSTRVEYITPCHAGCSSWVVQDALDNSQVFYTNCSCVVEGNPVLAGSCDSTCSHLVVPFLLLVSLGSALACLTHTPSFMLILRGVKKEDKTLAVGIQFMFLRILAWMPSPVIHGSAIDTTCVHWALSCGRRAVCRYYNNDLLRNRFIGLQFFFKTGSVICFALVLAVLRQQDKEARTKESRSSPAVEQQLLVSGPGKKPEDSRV
Procedure, shortened: as §1

[6] = upon acute and chronic green tea administration

O=C(c1ccc(OCCN2CCCCC2)cc1)c1c(-c2ccc(O)cc2)sc2cc(O)ccc12 [Raloxifene, raloxifene, reference compound]
fold‐accumulation [1]: 1.13–1.52
fold‐accumulation [2]: 1.14–1.33
fold‐accumulation [3]: 0.72–0.91
AUC0–48h green tea/baseline ratio (90% CI) ([4]; acute green tea vs baseline): 0.53 (0.43–0.64)
AUC0–96h green tea/baseline ratio (90% CI) ([4]; acute green tea vs baseline): 0.57 (0.46–0.70)
Cmax,1 green tea/baseline ratio (90% CI) ([4]; acute green tea vs baseline): 0.37 (0.28–0.50)
t 1/2 green tea/baseline ratio (90% CI) ([4]; acute green tea vs baseline): 0.95 (0.81–1.12)
AUC0–96h green tea/baseline ratio (90% CI) ([4]; acute green tea vs baseline, listed as raloxifene): 0.57
geometric mean green tea/baseline raloxifene AUC0–96h ratio ([4]; after both acute and chronic administration): ~ 0.60
half-life ([4]; both, human, plasma, oral, geometric mean terminal half‐life, unchanged upon acute and chronic green tea administration): ~24 h
Tmax ([4]; both, human, plasma, oral, median t max,1, unchanged upon acute and chronic green tea administration): ~2 h
AUC0–48h green tea/baseline ratio (90% CI) ([4]; chronic green tea vs baseline): 0.56 (0.43–0.72)
AUC0–96h green tea/baseline ratio (90% CI) ([4]; chronic green tea vs baseline): 0.66 (0.54–0.81)
Cmax,1 green tea/baseline ratio (90% CI) ([4]; chronic green tea vs baseline): 0.39 (0.24–0.64)
t 1/2 green tea/baseline ratio (90% CI) ([4]; chronic green tea vs baseline): 0.89 (0.75–1.04)
AUC0–96h green tea/baseline ratio (90% CI) ([4]; chronic green tea vs baseline, listed as raloxifene): 0.66
magnitude of the decrease in raloxifene AUC with green tea ([4]; main study): ~ 40%
tolerability ([4]; main study, 16 participants, no severe adverse events reported): well tolerated
AUC0–48h ratio [4, 6]: 0.53–0.56
Cmax,1 ratio [4, 6]: 0.37–0.39
fold‐accumulation [5]: 0.82–1.00
